Values after ≈ are worked out from the molar mass of the structure shown. Active and inactive are the calls of the source. The calls are words filed in the database; no cut-off is given here. Bounds are passed on as bounds.

What is called IC50 is the midpoint of a concentration-inhibition curve.

The nature of series [1]: Kinetic solubility of compound in phosphate buffer after 18 hrs by turbidimetric method. In kind it is physicochemical. As to conditions: read-out: Kinetic_solubility. The essentials: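 Compound serially diluted in DMSO at 100x final and diluted 100-fold into phosphate buffered saline. After 18 h at 37°C, turbidity read at 540 nm. Turbid if absorbance exceeded blank mean + 3 SD. Result is the highest concentration showing no turbidity.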

The subject of series [2] is Mus musculus. Nature of the series: Elevation of cGMP levels in hippocampal slices of wild type C57Bl6 mouse at 3 to 10 mg/kg, ip administered for 30 mins followed by foot shock measured at 10 to 180 secs after shock by enzyme immunoassay. It counts as functional, organism-based. The essentials: (§1)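 2-3 month old male and female C57Bl6 mice (20-25 g) dosed i.p. at 3 or 10 mg/kg in 2% DMSO & 2% Tween, or vehicle alone. Foot shock given 30 min later. Killed 10 s, 1 min or 3 min after shock. Hippocampi snap frozen. cGMP measured by enzyme immunoassay in duplicate and normalized to BCA protein. n=3 per group.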

Series [3] has as its system Mus musculus. Nature of the series: Elevation of cGMP levels in hippocampal slices of wild type ip dosed C57Bl6 mouse administered for 30 mins followed by foot shock measured at 10 to 60 secs after shock by enzyme immunoassay. In kind it is functional, organism-based. The essentials: as §1
For series [4], the system named is Mus musculus. As to the kind of experiment: Elevation of cGMP levels in hippocampal slices of wild type C57Bl6 mouse at 3 mg/kg, ip administered for 30 mins followed by foot shock measured at 10 to 60 secs after shock by enzyme immunoassay relative to control. It counts as functional. Put shortly:
(§2)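 Male and female C57Bl6 mice, 2-3 months old, 20-25 g, given i.p. drug or vehicle (2% DMSO & 2% Tween). Foot shock 30 min after dosing; killed by cervical dislocation and decapitation at 10 s, 1 min or 3 min. Hippocampi snap-frozen. cGMP measured by enzyme immunoassay in duplicate and normalised to BCA protein; n=3 per group; compared with vehicle.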

The subject of series [5] is Mus musculus. As to the kind of experiment: Elevation of cGMP levels in hippocampal slices of wild type C57Bl6 mouse at 10 mg/kg, ip administered for 30 mins followed by foot shock measured at 10 to 60 secs after shock by enzyme immunoassay relative to control. In kind it is functional. The essentials:
as §2

For series [6], the system named is Mus musculus. As to the kind of experiment: Elevation of cGMP levels in hippocampal slices of wild type C57Bl6 mouse at 10 mg/kg, ip administered for 30 mins followed by foot shock measured at 180 secs after shock by enzyme immunoassay relative to control. It counts as functional. The essentials: as §2
The test system of series [7] is Hippocampus. Nature of the series: Antialzheimer activity in […] transgenic mouse hippocampal slices assessed as long-term residual potentiation at 50 nM administered via bath perfusion for 10 mins prior to tetanus measured at the last 5 mins of 2 hrs recording (reference value: 137.90 +/- 10.83%). It counts as functional. The essentials: (§3)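 Acute hippocampal slices from 3–4 month old APP/PS1 transgenic mice or WT littermates. Slices received 50 nM compound or vehicle through bath perfusion for 10 min before tetanus. Residual potentiation was taken as the mean over the last 5 min of a 2 h recording. Experiments were blinded, values are SEM, and groups were compared by 2-way ANOVA for repeated measures.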

Series [8] relates to Hippocampus. As to the kind of experiment: Effect on long-term residual potentiation in wild type C57Bl6 mouse hippocampal slices at 50 nM administered via bath perfusion for 10 mins prior to tetanus measured at the last 5 mins of 2 hrs recording. Conditions: 0.05 µM. In kind it is ADME, tissue-based. The essentials: as §3
Series [9] deals with Mus musculus. Nature of the series: Antialzheimer activity in 3 to 4 months old APP1/PS1 transgenic mouse model assessed as long-term residual potentiation in hippocampal slices at 3 mg/kg, ip administered daily for 3 weeks measured at age of 6 to 7 months (reference value: 164.11 +/- 10.36%). It counts as functional.
The nature of series [10]: Plasma concentration in mouse at 25 mg/kg, ip measured at 0.25 hrs post dose by LC/MS analysis. In kind it is ADME, organism-based. Put shortly:
(§4)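 Mice given 25 mg/kg i.p., 3 animals per time point, sampled up to 2 h. Plasma taken from heparinized retro-orbital blood; brain homogenized in methanol. Both extracted with methanol plus internal standard and quantified by LC/MS against a standard curve. Half-life from single-phase exponential decay fit.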

A short description of series [11]: Drug level in mouse brain at 25 mg/kg, ip measured at 0.25 hrs post dose by LC/MS analysis. In kind it is ADME, organism-based. Conditions: read-out: Drug uptake. The essentials:
as §4

For series [12], the system named is Mus musculus. As to the kind of experiment: Plasma half life in mouse at 25 mg/kg, ip measured at 0.25 hrs post dose by LC/MS analysis. As to conditions: in vivo. In kind it is ADME, organism-based. The essentials: as §4
In series [13] the test system is Liver. Nature of the series: Half life in mouse liver microsomes at 1 uM measured up to 60 mins by LC-MS/MS analysis. In kind it is ADME, microsome. Conditions: 1 h. Put shortly:
(§5)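 Liver microsomes incubated with test compound at 1 µM final, 37°C, after a 3 min preincubation without cofactor, alongside a testosterone control. Protein precipitated; samples analyzed by LC-MS/MS with electrospray. Peak area ratio to internal standard compared with time 0 to give % remaining. Half-life from single-phase exponential decay fit.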
(In general: Liver microsomes are vesicles of endoplasmic reticulum, rich in cytochrome P450 enzymes.)

Series [14] concerns Liver. As to the kind of experiment: Half life in human liver microsomes at 1 uM measured up to 60 mins by LC-MS/MS analysis. In kind it is ADME, microsome. Conditions: 1 h. Put shortly:
as §5

Series [15] has as its system Mus musculus. As to the kind of experiment: Antialzheimer activity in APP1/PS1 transgenic mouse assessed as rescue contextual memory by measuring freezing at 3 mg/kg, ip administered daily for 3 weeks by contextual fear memory test (reference value: 15%). In kind it is functional. The essentials: (§6)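 Mice (APP/PS1 or wild-type) dosed 3 mg/kg i.p. daily for 3 weeks from age 3-4 months. Contextual fear learning scored 24 h after training as freezing (no movement except respiration) over 5 min in the training chamber. Mice tested at 3-4 months or at 6-7 months of age. Experiments blind; mean ± SEM.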

The subject of series [16] is Mus musculus. Nature of the series: Antialzheimer activity in APP1/PS1 transgenic mouse assessed as effect on number of errors at 3 mg/kg, ip administered daily for 3 weeks by 2 day radial arm water maze test (reference value: 3). It counts as functional.
The subject of series [17] is Mus musculus. Nature of the series: Antialzheimer activity in 3 to 4 months old APP1/PS1 transgenic mouse assessed as effect on freezing at 3 mg/kg, ip administered daily for 3 weeks measured at age of 6 to 7 months by contextual fear memory test (reference value: 15%). In kind it is functional. Put shortly: as §6
Series [18] has as its system Mus musculus. Nature of the series: Antialzheimer activity in 3 to 4 months old APP1/PS1 transgenic mouse assessed as effect on number of errors at 3 mg/kg, ip administered daily for 3 weeks measured at age of 6 to 7 months by 2 day radial arm water maze test (reference value: 2.5). It counts as functional.
The test system of series [19] is Mus musculus. As to the kind of experiment: Toxicity in wild type C57Bl6 mouse assessed as effect on freezing at 3 mg/kg, ip administered daily for 3 weeks by contextual fear memory test. In kind it is organism-based. Conditions: in vivo, 504 h. Put shortly: as §6
Series [20] concerns Mus musculus. Nature of the series: Toxicity in wild type C57Bl6 mouse assessed as effect on number of errors at 3 mg/kg, ip administered daily for 3 weeks by 2 day radial arm water maze test. As to conditions: in vivo. In kind it is organism-based. The essentials: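 Wild-type mice given 3 mg/kg i.p. daily for 3 weeks from age 3-4 months. Tested in 2-day radial arm water maze, with a hidden platform in one of 6 arms. Errors counted, averaged per mouse over blocks of 3 trials. Blind scoring; SEM.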

Series [21] deals with cGMP-specific 3',5'-cyclic phosphodiesterase (Homo sapiens, UniProt O76074). As to the kind of experiment: Inhibition of human recombinant PDE5A1 using FAM-labelled cGMP as substrate after 60 mins by fluorescence polarization assay. The essentials: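 Fluorescence polarization assay, room temperature, 60 min, with 100 nM FAM-cGMP and 0.1-0.45 ng PDE5 or 22.5-250 ng PDE6. Binding agent then added for 60 min; read at ex 485/em 528 nm. Duplicates at each concentration. Activity normalized to no-compound and no-enzyme controls; IC50 from sigmoidal dose-response fit.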
(In general: Fluorescence polarisation rises when a labelled molecule tumbles more slowly, as on binding a larger partner.)

The target in series [22] is Cone cGMP-specific 3',5'-cyclic phosphodiesterase subunit alpha' (Homo sapiens, UniProt P51160). Nature of the series: Inhibition of human recombinant PDE6C using FAM-labelled cGMP as substrate after 60 mins by fluorescence polarization assay.
Sequence of Cone cGMP-specific 3',5'-cyclic phosphodiesterase subunit alpha' (P51160 whole entry): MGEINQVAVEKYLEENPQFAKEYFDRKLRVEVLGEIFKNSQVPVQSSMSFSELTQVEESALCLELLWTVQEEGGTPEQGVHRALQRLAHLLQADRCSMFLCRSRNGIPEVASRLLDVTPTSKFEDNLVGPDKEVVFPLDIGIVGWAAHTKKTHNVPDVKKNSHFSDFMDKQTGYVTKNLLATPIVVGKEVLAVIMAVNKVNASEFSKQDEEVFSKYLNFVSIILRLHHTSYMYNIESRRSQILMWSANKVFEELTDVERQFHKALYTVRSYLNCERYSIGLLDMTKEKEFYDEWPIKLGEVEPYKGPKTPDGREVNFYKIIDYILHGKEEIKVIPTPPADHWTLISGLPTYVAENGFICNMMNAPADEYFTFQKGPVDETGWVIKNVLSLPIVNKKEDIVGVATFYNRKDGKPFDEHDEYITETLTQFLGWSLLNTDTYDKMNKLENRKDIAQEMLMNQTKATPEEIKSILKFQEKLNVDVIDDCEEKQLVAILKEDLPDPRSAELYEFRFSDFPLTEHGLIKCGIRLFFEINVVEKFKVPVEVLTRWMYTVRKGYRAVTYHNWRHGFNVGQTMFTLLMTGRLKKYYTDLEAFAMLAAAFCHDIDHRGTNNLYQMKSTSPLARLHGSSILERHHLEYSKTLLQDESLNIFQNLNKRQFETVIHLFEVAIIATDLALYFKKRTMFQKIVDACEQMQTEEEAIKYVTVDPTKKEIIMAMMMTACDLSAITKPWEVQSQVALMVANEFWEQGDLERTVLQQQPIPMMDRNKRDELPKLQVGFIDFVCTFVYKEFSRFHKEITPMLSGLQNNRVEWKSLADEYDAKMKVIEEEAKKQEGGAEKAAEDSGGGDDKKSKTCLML
The species named for the next series is Homo sapiens. As to the kind of experiment: Selectivity ratio of IC50 for human recombinant PDE6C to IC50 for human recombinant PDE5A1.

Turning to `COc1ccc(CNc2c(CO)cnc3c(C4CC4)cc(C#N)cc23)cc1Cl`, in series [1], the solubility kinetic at 18 h was below 3.9 µM.
Turning to `COc1ccc(CNc2c3c(nc4ccc(C#N)cc24)CCN(C(C)=O)C3)cc1Cl`, the result with Mus musculus [2] was Active. Further, the Activity result in the series on Mus musculus [3] was “Dose-dependent effect”; with Hippocampus [7], 201.76%; in the series with Hippocampus [8], “Non-Toxic”; in the series on Mus musculus [9], 226.22%; in the series on Mus musculus [15], 30%; with Mus musculus [16], 1. Moreover, the Activity in the series on Mus musculus [17] is reported as 40%; with Mus musculus [18], 1; in the series with Mus musculus [19], 30%; with Mus musculus [20], “Non-Toxic”. In addition, the “fold change (FC)” value in the series on Mus musculus [4] is given as 1.5; in the series on Mus musculus [5], 1.7; in the series with Mus musculus [6], 1.3. In addition, in series [1], the solubility kinetic at 18 h is above 500 µM. Moreover, the concentration at 0.25 h in series [10] is 1570 ng/mL; in series [11] it was 492 ng/g. Also, the t1/2 in the series with Mus musculus [12] stood at 64.2 min; in the series with Liver [13], 3.2 min; in the series with Liver [14], 6 min.
In the case of `CCN1CCc2nc3ccc(C#N)cc3c(NCc3ccc(OC)c(Cl)c3)c2C1`, in series [21], the half-maximal inhibitory concentration (IC50) is 0.19 nM.
Same read-out and setting: under `CC(=O)N1CCc2nc3ccc(C#N)cc3c(NCc3ccnc(Cl)c3)c2C1` stands 57 nM; under `COc1c(F)cc(CNc2c3c(nc4ccc(C#N)cc24)CCN(C(C)=O)C3)cc1Cl`, 0.32 nM.
On the same count and under the same terms, under `CC(=O)N1CCc2nc3ccc(C#N)cc3c(NCc3ccc(F)c(Cl)c3)c2C1` stands 1.5 nM.
On to `CCN1Cc2nc3ccc(C#N)cc3c(NCc3ccc(OC)c(Cl)c3)c2C1=O`, for which the IC50 in series [22] stood at 6.6 nM. The Ratio IC50 in the series filed under Homo sapiens came out at 100. Moreover, the solubility kinetic at 18 h in [1] is 3.1 µM (≈ 1.26 µg/mL).
With `COc1ccc(CNc2c3c(nc4ccc(C#N)cc24)CCN(C)C3)cc1Cl`, the IC50 in [21] stood at 0.59 nM.
Same read-out and setting: next, `CC(=O)N1CCc2nc3ccc(C#N)cc3c(NCc3ccc(OC(F)(F)F)c(Cl)c3)c2C1`: 337 nM; `COc1ccc(CNc2c3c(nc4ccc(Br)cc24)CCN(C(C)=O)C3)cc1Cl`: 3.1 nM; `COc1ccc2nc3c(c(NCc4ccc(OC)c(Cl)c4)c2c1)CN(C(C)=O)CC3`: 45.2 nM.

The values above are taken from ChEMBL document CHEMBL4017542, “Identification of a Novel 1,2,3,4-Tetrahydrobenzo[b][1,6]naphthyridine Analogue as a Potent Phosphodiesterase 5 Inhibitor with Improved Aqueous Solubility for the Treatment of Alzheimer's Disease” (J Med Chem, 2017).
